The values below come from ChEMBL document CHEMBL4024779, “Novel Terminal Bipheny-Based Diapophytoene Desaturases (CrtN) Inhibitors as Anti-MRSA/VISR/LRSA Agents with Reduced hERG Activity” (J Med Chem, 2018).

The IC50 is the concentration that gives 50% inhibition. As a reminder, the MIC80 is the lowest concentration that inhibits either 80% of growth or 80% of the strains tested, depending on the study. Broadly, the IC90 is the point of the concentration-response curve where the effect stands at 90%.

Assay [1] has as its target T1, 4,4'-diapophytoene desaturase (4,4'-diaponeurosporene-forming) (Staphylococcus aureus (strain Newman), UniProt O07855).
T1 sequence (O07855 whole entry): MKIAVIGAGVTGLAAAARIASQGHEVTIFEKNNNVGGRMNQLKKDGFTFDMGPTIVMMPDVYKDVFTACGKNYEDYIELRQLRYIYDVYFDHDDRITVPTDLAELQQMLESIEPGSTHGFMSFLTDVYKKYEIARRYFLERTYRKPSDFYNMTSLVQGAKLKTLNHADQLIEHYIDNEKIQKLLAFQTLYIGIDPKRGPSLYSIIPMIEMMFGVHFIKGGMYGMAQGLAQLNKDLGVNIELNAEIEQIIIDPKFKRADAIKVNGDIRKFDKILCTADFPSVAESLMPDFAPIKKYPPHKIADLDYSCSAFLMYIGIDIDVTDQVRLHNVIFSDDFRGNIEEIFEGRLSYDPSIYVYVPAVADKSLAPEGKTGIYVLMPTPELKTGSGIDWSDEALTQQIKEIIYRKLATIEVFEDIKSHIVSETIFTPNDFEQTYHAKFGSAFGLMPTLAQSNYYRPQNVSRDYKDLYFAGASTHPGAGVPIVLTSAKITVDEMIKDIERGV
In words: Inhibition of CrtN in Staphylococcus aureus Newman assessed as reduction in staphyloxanthin levels after 48 hrs by spectrophotometric method-based pigment inhibition assay. Further details: species or system Staphylococcus aureus subsp. aureus str. Newman.

In assay [2] the target is T2, 4,4'-diapophytoene desaturase (4,4'-diaponeurosporene-forming) (Staphylococcus aureus (strain MW2), UniProt Q8NUQ6).
T2 sequence (Q8NUQ6 whole entry): T1 sequence (O07855 whole entry) with R500Q
In words: Inhibition of CrtN in methicillin-resistant Staphylococcus aureus USA400 MW2 assessed as reduction in staphyloxanthin levels after 48 hrs by spectrophotometric method-based pigment inhibition assay. Further details: species or system Staphylococcus aureus subsp. aureus MW2.

Assay [3] can be described thus: Inhibition of CrtN in methicillin-resistant Staphylococcus aureus NRS271 assessed as reduction in staphyloxanthin levels after 48 hrs by spectrophotometric method-based pigment inhibition assay.
The subject of assay [4] is HepG2. Nature of the assay: Cytotoxicity against human HepG2 cells after 43 hrs by Alamar blue dye-based fluorescence assay. As to conditions: HepG2, 43 h. The format is cell-based. (In general: Alamar Blue is a resazurin reagent that responds to reducing activity.)
Assay [5] deals with Nannizzia gypsea. Nature of the assay: In vitro antifungal activity against Microsporum gypseum after 7 days by serial dilution method. As to conditions: 168 h. The assay is classed as functional.
The subject of assay [6] is Trichophyton mentagrophytes. In words: In vitro antifungal activity against Trichophyton mentagrophytes after 7 days by serial dilution method. The format is functional. The conditions noted are these: 168 h.
Assay [7] has as its system Staphylococcus aureus. Nature of the assay: Antibacterial activity against Staphylococcus aureus Newman assessed as change in bacterial growth at 0.2 mM […]. The format is functional.
Assay [8] concerns Staphylococcus aureus. Nature of the assay: Antibacterial activity against methicillin-resistant Staphylococcus aureus USA300 LAC assessed as change in bacterial growth at 0.2 mM […]. The format is functional.
Assay [9] concerns Staphylococcus aureus. In words: Antibacterial activity against methicillin-resistant Staphylococcus aureus Mu50 assessed as change in bacterial growth at 0.2 mM […]. The format is functional.
Assay [10] concerns Staphylococcus aureus. Nature of the assay: In vivo anti-virulence activity against Staphylococcus aureus Newman infected in BALB/c mouse model assessed as reduction in bacterial load in kidneys at 0.1 mg bid for 4.5 days administered intraperitoneally 24 hrs prior to infection by serial dilution method. The assay is classed as functional, organism-based. A digest of the protocol: (§1)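 Mice (n=10 per group) got 2.3 × 10^7 CFU S. aureus Newman by retro-orbital injection. Compound was given intraperitoneally b.i.d., either 24 h before infection (4.5 d) or 6 h after infection (3.5 d). Mice were sacrificed after 4.5 d and CFU counted in kidneys and hearts. Groups were compared by two-tailed Mann-Whitney test.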

Assay [11] deals with Staphylococcus aureus. Nature of the assay: In vivo anti-virulence activity against Staphylococcus aureus Newman infected in BALB/c mouse model assessed as reduction in bacterial load in kidneys at 0.4 mg bid for 3.5 days administered intraperitoneally 6 hrs post infection by serial dilution method. The format is functional, organism-based. A digest of the protocol:
as §1

Assay [12] concerns Staphylococcus aureus. Nature of the assay: In vivo anti-virulence activity against Staphylococcus aureus Newman infected in BALB/c mouse model assessed as reduction in bacterial load in heart at 0.4 mg bid for 4.5 days administered intraperitoneally 24 hrs prior to infection by serial dilution method. The assay is classed as functional, organism-based. A digest of the protocol: as §1

Assay [13] deals with Staphylococcus aureus. In words: In vivo anti-virulence activity against Staphylococcus aureus Newman infected in BALB/c mouse model assessed as reduction in bacterial load in heart at 0.1 mg bid for 3.5 days administered intraperitoneally 6 hrs post infection by serial dilution method. The format is functional, organism-based. A digest of the protocol:
as §1

In assay [14] the test system is Staphylococcus aureus. In words: In vivo anti-virulence activity against methicillin-resistant Staphylococcus aureus Mu50 infected in BALB/c mouse model assessed as reduction in bacterial load in kidneys at 0.1 mg bid for 4.5 days administered intraperitoneally 24 hrs prior to infection by serial dilution method. Further details: scale not given: the % may be the effect or the level left. The format is functional. A digest of the protocol:
(§2)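 Mice (n=10 per group) infected retro-orbitally with S. aureus Mu50 (1.1 × 10^9 or 1.3 × 10^9 CFU) or NRS271 (2.3 × 10^8 CFU). Compound given i.p. b.i.d., either 6 h after infection for 3.5 d or 24 h before infection for 4.5 d. Mice killed after 4.5 d; log10 CFU per organ counted in kidneys and hearts. Two-tailed Mann−Whitney test.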

The subject of assay [15] is Staphylococcus aureus. In words: In vivo anti-virulence activity against methicillin-resistant Staphylococcus aureus Mu50 infected in BALB/c mouse model assessed as reduction in bacterial load in kidneys at 0.4 mg bid for 3.5 days administered intraperitoneally 6 hrs post infection by serial dilution method. The format is functional. On the set-up: scale not given: the % may be the effect or the level left. A digest of the protocol:
as §2

Assay [16] concerns Staphylococcus aureus. In words: In vivo anti-virulence activity against methicillin-resistant Staphylococcus aureus Mu50 infected in BALB/c mouse model assessed as reduction in bacterial load in heart at 0.1 mg bid for 4.5 days administered intraperitoneally 24 hrs prior to infection by serial dilution method. The format is functional. On the set-up: scale not given: the % may be the effect or the level left. The method, boiled down: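 Mice were challenged with 1.3 × 10^9 CFU Mu50. Compound was given intraperitoneally, either 24 h before or 6 h after infection. Log10 CFU was counted in kidneys and hearts.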

In assay [17] the test system is Staphylococcus aureus. Nature of the assay: In vivo anti-virulence activity against methicillin-resistant Staphylococcus aureus NRS271 infected in BALB/c mouse model assessed as reduction in bacterial load in kidneys at 0.1 mg bid for 4.5 days administered intraperitoneally 24 hrs prior to infection by serial dilution method. The format is functional. Further details: scale not given: the % may be the effect or the level left. The method, boiled down: as §2

Assay [18] deals with Staphylococcus aureus. Nature of the assay: In vivo anti-virulence activity against methicillin-resistant Staphylococcus aureus NRS271 infected in BALB/c mouse model assessed as reduction in bacterial load in heart at 0.4 mg bid for 3.5 days administered intraperitoneally 6 hrs post infection by serial dilution method. The assay is classed as functional. Further details: scale not given: the % may be the effect or the level left. The method, boiled down:
as §2

Assay [19] relates to Staphylococcus aureus. Nature of the assay: Antibacterial activity against Staphylococcus aureus Newman derived after 12 passage by broth dilution method. The format is functional. (Broth dilution looks for growth in wells or tubes with falling amounts of substance.)

Changes are numbered by the printed parent chain. Active and inactive are the calls of the source. No cut-off for these calls is given here. Bounds are passed on as bounds.

With `CN(C/C=C/c1ccc(-c2ccccc2)cc1)Cc1cccc2cc[nH]c12.Cl`, the 50% inhibitory concentration (IC50) worked out at 3.3 nM in assay [1], 8 nM in [2], 10.1 nM in [3] and 21900 nM in assay [4]. Besides, the MIC80 in assay [5] and in assay [6] was greater than 64 µg/mL each time. Further, the result in [7], in assay [8], in assay [9], in assay [10], in assay [11] and in assay [12] was inactive. Moreover, the outcome in assay [13] was inactive. For the same compound, the Activity in assay [14], in assay [15], in assay [16], in assay [17] and in assay [18] was greater than 95% in each case. Besides, the IC90 in assay [19] came to 2.6 nM.
Take `CN(C/C=C/c1ccc(-c2ccccc2)cc1)Cc1coc2ccccc12.Cl`: the IC50 in assay [1] is 2 nM; in assay [2], 7.9 nM; in assay [3], 5.6 nM; in assay [4] it was 106000 nM. Further, the MIC80 was 32 µg/mL in assay [5] and greater than 64 µg/mL in assay [6]. In addition, the outcome in assay [7], in assay [8] and in assay [9] was inactive. The result in assay [10], in assay [11], in assay [12] and in assay [13] was Active. Also, the Activity in assay [14], in assay [15], in [16], in assay [17] and in [18] was greater than 95% throughout. For the same compound, the IC90 in assay [19] stood at 1.8 nM.
